For one assay, the system named is PC-9. Description: Antiproliferative activity against human PC-9 cells assessed as inhibition of cell growth measured after 72 hrs by CCK-8 assay. The note with it: PC-9, 72 h. It counts as functional, cell-based. The essentials: (§1)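 Cells seeded at 3000 cells/well in 96-well plates and treated with graded compound concentrations one day later for 72 h. CCK-8 was added for 1–4 h and absorbance read at 450 nm. Lung cancer lines were kept in RPMI 1640 with 10% fetal calf serum at 37 °C and 5% CO₂.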
(Tetrazolium dyes change colour on reduction, which living cells bring about.)

Assay [1] relates to NCI-H1975. As to the kind of experiment: Antiproliferative activity against human NCI-H1975 cells assessed as inhibition of cell growth measured after 72 hrs by CCK-8 assay. The assay is classed as functional, cell-based. To be noted: NCI-H1975, 72 h. The essentials:
as §1

Another assay concerns HCC827. As to the kind of experiment: Antiproliferative activity against human HCC827 cells assessed as inhibition of cell growth measured after 72 hrs by CCK-8 assay. It counts as functional, cell-based. The note with it: HCC827, 72 h. The essentials: as §1
Another assay relates to A549. As to the kind of experiment: Antiproliferative activity against human A549 cells assessed as inhibition of cell growth measured after 72 hrs by CCK-8 assay. The assay is classed as functional, cell-based. The note with it: A549, 72 h. The essentials: as §1
In a further assay the test system is HEK-293T. Description: Cytotoxicity against human HEK293T cells assessed as inhibition of cell growth measured after 72 hrs by CCK-8 assay. It counts as cell-based. The essentials: as §1
Another assay deals with BJ. Description: Cytotoxicity against human BJ cells assessed as inhibition of cell growth measured after 72 hrs by CCK-8 assay. It counts as cell-based. The essentials: as §1
Assay [2] relates to Protein cereblon/Epidermal growth factor receptor (Homo sapiens), P00533+Q96SW2 [L858R,T790M]. Description: Protac activity at CRBN/EGFR L858R/T790M mutant in human NCI-H1975 cells assessed as induction of EGFR degradation measured after 16 hrs by Western blot assay. The assay is classed as cell-based. The essentials: (§2)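 Cells seeded at 1-3X10^5/well and treated one day later with compounds at the concentrations and times given. Lysed in RIPA buffer with protease inhibitors. 15 µg protein run on 8% SDS-PAGE, transferred to nitrocellulose, probed for EGFR or phospho-EGFR, ECL detection. Lung lines kept in RPMI 1640 with 10% fetal calf serum, 37 °C, 5% CO2. DC50 is an estimated value. Repeated more than 3 times.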

For assay [3], the target named is T1, Protein cereblon/Epidermal growth factor receptor (Homo sapiens, UniProt P00533+Q96SW2). As to the kind of experiment: Protac activity at CRBN/EGFR in human PC-9 cells assessed as induction of EGFR degradation by Western blot assay. It counts as cell-based.
In assay [4] the target is T1, Protein cereblon/Epidermal growth factor receptor. As to the kind of experiment: Protac activity at CRBN/EGFR in human PB1 cells assessed as induction of EGFR degradation by Western blot assay. It counts as cell-based. For orientation: In western blotting, separated proteins are transferred to a membrane and probed.
Assay [5] shares this target. As to the kind of experiment: Protac activity at CRBN/EGFR in human NCI-H1975 cells assessed as induction of EGFR degradation by Western blot assay. It counts as cell-based.
The target is the same in assay [6]. As to the kind of experiment: Protac activity at CRBN/EGFR in human A549 cells assessed as induction of EGFR degradation by Western blot assay. It counts as cell-based.
Assay [7] concerns Protein cereblon/Epidermal growth factor receptor (Homo sapiens), P00533+Q96SW2 [UNDEFINED MUTATION]. As to the kind of experiment: Protac activity at CRBN/EGFR exon 19 deletion mutant in human PC-9 cells assessed as induction of EGFR degradation at >10 nM measured after 48 hrs by Western blot assay. It counts as cell-based. To be noted: dose nM >10, time 48.0 hrs. The essentials:
as §2

For assay [8] the test system is unchanged. As to the kind of experiment: Protac activity at CRBN/EGFR exon19 deletion/T790M mutant in human PC-9 cells transfected with BRCA1 assessed as induction of EGFR degradation at 1 to 1000 nM measured after 16 hrs by Western blot assay. The assay is classed as cell-based. The note with it: dose 1-1000 nM. The essentials:
as §2

For assay [9] the test system is unchanged. Description: Protac activity at CRBN/EGFR exon19 deletion/T790M mutant in human PC-9 cells transfected with BRCA1 assessed as induction of EGFR degradation at 1 to 1000 nM measured after 48 hrs by Western blot assay. The assay is classed as cell-based. The note with it: dose 1-1000 nM. The essentials:
as §2

The subject of assay [10] is Epidermal growth factor receptor (Homo sapiens), P00533 [L858R,T790M]. Description: Inhibition of EGFR L858R/T790M mutant phosphorylation in human NCI-H1975 cells at 1 to 100 nM measured after 16 hrs by Western blot assay. It counts as cell-based. To be noted: dose 1-100 nM. The essentials: as §2
Assay [11] has as its system NCI-H1975. As to the kind of experiment: Cell cycle arrest in human NCI-H1975 cells expressing EGFR L858R/T790M mutant assessed as decrease of cell population in S phase at […] measured after 48 hrs by RNaseA/propidium iodide staining based flow cytometry. The note with it: dose lower 0.03 nM. The assay is classed as functional. The essentials: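 H1975 cells (1 × 10⁵/well, 6-well plates) treated one day after seeding at the indicated concentrations for 48 h. Washed in cold PBS, fixed in cold ethanol at −20 °C for over 24 h, then stained with PI/RNase for 30 min at 37 °C in the dark. Phase distribution measured by flow cytometry.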
(In flow cytometry, cells or beads pass a laser one at a time.)

The subject of assay [12] is NCI-H1975. Description: Induction of apoptosis in human NCI-H1975 cells expressing EGFR L858R/T790M mutant assessed as decrease in number of viable cells measured after 72 hrs by Annexin-V/FITC staining based flow cytometry method. It counts as functional, cell-based. The essentials:
(§3)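 H1975 cells (8 × 10⁴/well, 12-well plates) treated one day after seeding at graded concentrations for 72 h. Collected, stained with Annexin V-FITC, and apoptosis measured by flow cytometry.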

Assay [13] concerns Protein cereblon/Epidermal growth factor receptor (Homo sapiens), P00533+Q96SW2 [L858R,T790M]. Description: Protac activity at CRBN/EGFR L858R/T790M mutant in human NCI-H1975 cells assessed as induction of EGFR degradation at 0.3 uM pre-incubated for 2 hrs in the presence of MLN4924 and measured after 16 hrs by Western blot assay. It counts as cell-based. To be noted: time 18.0 hrs.

The test system is the same in assay [14]. As to the kind of experiment: Protac activity at CRBN/EGFR L858R/T790M mutant in human NCI-H1975 cells assessed as increase in ratio of LC3B2 to LC3B1 at 30 to 300 nM measured after 16 hrs by Western blot assay. The assay is classed as cell-based. The note with it: dose 30-300 nM. The essentials:
(§4)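 H1975 cells in RPMI 1640 with 10% serum. Autophagy was read by Western blot as the LC3B II/LC3B I ratio. Serum-free medium and rapamycin served as autophagy-inducing positive controls, and rapamycin was also combined with degrader. Where pretreatment applied, compounds were added for 2 h before a 16 h PROTAC treatment.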

Assay [15] shares this test system. Description: Protac activity at CRBN/EGFR L858R/T790M mutant in human NCI-H1975 cells assessed as increase in ratio of LC3B2 to LC3B1 at 30 to 300 nM preincubated for 2 hrs in presence of Rapamycin and measured after 16 hrs by Western blot assay. It counts as cell-based. The note with it: dose 30-300 nM, time 18.0 hrs. The essentials:
as §4

The subject of assay [16] is NCI-H1975. As to the kind of experiment: Induction of apoptosis in human NCI-H1975 cells expressing EGFR L858R/T790M mutant assessed as increase in number of apoptotic cells measured after 72 hrs by Annexin-V/FITC staining based flow cytometry method. The assay is classed as functional, cell-based. The essentials: as §3
The subject of assay [17] is Protein cereblon/Epidermal growth factor receptor (Homo sapiens), P00533+Q96SW2 [L858R,T790M]. As to the kind of experiment: Protac activity at CRBN/EGFR L858R/T790M mutant in human NCI-H1975 cells assessed as increase in cell doubling time at 100 to 300 nM measured after 4 days by […] staining based fluorescence assay. The note with it: dose 100-300 nM, time 4.0 day.

Calls of active or inactive are those of the source. The calls are words filed in the database; no cut-off is given here.

The IC50 is the concentration that inhibits the measured activity by half. What is called DC50 is the midpoint of the concentration-degradation curve. As for `C=CC(=O)Nc1cc2c(Nc3ccc(F)c(Cl)c3)ncnc2cc1OCCCN1CCN(C(=O)CCCCCCNc2cccc3c2C(=O)N(C2CCC(=O)NC2=O)C3=O)CC1` (centres undefined), the IC50 was 3.94 nM with PC-9; 26.5 nM in the assay on NCI-H1975 [1]; 1.15 nM in the assay with HCC827; > 10000 nM with A549; > 10000 nM in the assay with HEK-293T; > 10000 nM in the assay on BJ. In addition, the outcome (in assay [2]; in assay [10]; with NCI-H1975 [11]; in assay [14]; in assay [15]; with NCI-H1975 [16]) was Active. The result in [17] was Active. In addition, the 50% degradation concentration (DC50) in assay [3] is 30 nM; in assay [4], “Not Active”; in assay [5], < 30 nM; in [6] it was “Not Active”. Also, the Activity result (in assay [7]; in the assay with NCI-H1975 [12]) was “Dose-Dependent Effect” in each case. The outcome in assay [8], in assay [9] and in assay [13] was inactive.

Regarding `C=CC(=O)Nc1cc2c(Nc3ccc(F)c(Cl)c3)ncnc2cc1OCCCN1CCN(C(=O)CCCCCNc2cccc3c2C(=O)N(C2CCC(=O)NC2=O)C3=O)CC1` (centres undefined), the IC50 with PC-9 is 2.6 nM; in the assay with NCI-H1975 [1], 22.1 nM; in the assay on HCC827 it was 2.12 nM; in the assay on A549 it was > 10000 nM; in the assay on HEK-293T, > 10000 nM; in the assay with BJ, > 10000 nM. Further, the outcome (in [2]; in assay [10]; in the assay with NCI-H1975 [11]; in assay [14]; in assay [15]; in the assay with NCI-H1975 [16]) was Active. The result in [17] was Active. Further, the DC50 in assay [3] was 100 nM; in [4], “Not Active”; in [5], 30 nM; in assay [6] it was “Not Active”. In addition, the Activity result (in [7]; in the assay on NCI-H1975 [12]) was “Dose-Dependent Effect” each time. The outcome in assay [8], in assay [9] and in assay [13] was inactive.

The values above are taken from ChEMBL document CHEMBL4825665, “Effective degradation of EGFRL858R+T790M mutant proteins by CRBN-based PROTACs through both proteosome and autophagy/lysosome degradation systems” (Eur J Med Chem, 2021).
